Laboratory results published in ChEMBL document CHEMBL4689842, “EUbOPEN Chemogenomics Library wave 1” (2021).
Values joined by “and” are separate entries in the source; they are usually repeats but may differ in a detail not shown here. Identical values can stand only once.

Test system: U2OS
Assay: Multiplex assay against U2OS
Assay type: toxicity, cell-based
Conditions: human
How it was run: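 On a CQ1 microscope at 37°C and 5% CO2, live cells were imaged after compound addition. They had been stained at seeding with Hoechst33342, BioTracker Green Microtubule Cytoskeleton Dye, MitoTracker Red and Annexin V Alexa Fluor 680. CellPathfinder machine-learning gating assigned cells to Hoechst high-intensity objects or normal cells, normal cells to healthy, pyknosed or fragmented nuclei, and pyknosed cells to mitotic or apoptotic. Tubulin, mitochondrial-mass and membrane-permeability phenotypes are per cents of healthy-nucleus cells.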

[1] = 12 h, 10 µM, compound concentration 10 uM, replicate 1
[2] = 12 h, 10 µM, compound concentration 10 uM, replicate 2
[3] = 24 h, 10 µM, compound concentration 10 uM, replicate 1
[4] = 24 h, 10 µM, compound concentration 10 uM, replicate 2
[5] = 12 h, 1 µM, compound concentration 1 uM, replicate 1
[6] = 12 h, 1 µM, compound concentration 1 uM, replicate 2
[7] = 24 h, 1 µM, compound concentration 1 uM, replicate 1
[8] = 24 h, 1 µM, compound concentration 1 uM, replicate 2

## CCN(CC)S(=O)(=O)Nc1cccc(-c2ccc3c(NC(=O)C4CC4)n[nH]c3c2)c1
[1]
  Population Apoptotic (%): 45% and 28%
  Population Fragmented Nuclei (%): 7% and 4%
  Population Healthy Nuclei (%): 83% and 87%
  Population Hoechst High Intensity Objects (%): 2% and 3%
  Population Membrane Permeable-Phenotype (%): 16% and 7%
  Population Mitochondria Different-Phenotype (%): 10% and 26%
  Population Mitotic Cells (%): 55% and 71%
  Population Normal (%): 97% and 96%
  Population Pyknosed Nuclei (%): 9% and 8%
  Population Tubulin-Different-Phenotype (%): 8% and 17%
  Total Cell Count: 177 and 289
[2]
  Population Apoptotic (%): 0% and 16%
  Population Fragmented Nuclei (%): 9% and 8%
  Population Healthy Nuclei (%): 80% and 85%
  Population Hoechst High Intensity Objects (%): 5% and 14%
  Population Mitotic Cells (%): 100% and 83%
  Population Normal (%): 94% and 85%
  Population Pyknosed Nuclei (%): 10% and 5%
  Population Tubulin-Different-Phenotype (%): 20% and 13%
  Total Cell Count: 120 and 259
[3]
  Population Apoptotic (%): 21%
  Population Healthy Nuclei (%): 70% and 92%
  Population Hoechst High Intensity Objects (%): 3% and 2%
  Population Mitochondria Different-Phenotype (%): 13% and 26%
  Population Mitotic Cells (%): 78%
  Population Normal (%): 96% and 97%
  Population Pyknosed Nuclei (%): 21%
  Total Cell Count: 241 and 253
[4]
  Population Apoptotic (%): 20% and 28%
  Population Fragmented Nuclei (%): 13% and 6%
  Population Healthy Nuclei (%): 68% and 87%
  Population Hoechst High Intensity Objects (%): 6% and 8%
  Population Membrane Permeable-Phenotype (%): 18% and 6%
  Population Mitochondria Different-Phenotype (%): 17% and 29%
  Population Mitotic Cells (%): 79% and 71%
  Population Normal (%): 93% and 91%
  Population Tubulin-Different-Phenotype (%): 22%
  Total Cell Count: 134 and 195

## Cn1nc(C(F)(F)F)cc1-c1cnc(N2CCc3cc(S(=O)(=O)Nc4c(F)cc(Cl)cc4F)cc(N4CCCC4=O)c32)nc1 [TP-020]
[5]
  Population Apoptotic (%): 27%
  Population Fragmented Nuclei (%): 4%
  Population Healthy Nuclei (%): 88%
  Population Hoechst High Intensity Objects (%): 4%
  Population Membrane Permeable-Phenotype (%): 17%
  Population Mitochondria Different-Phenotype (%): 18%
  Population Mitotic Cells (%): 72%
  Population Normal (%): 95%
  Population Pyknosed Nuclei (%): 6%
  Population Tubulin-Different-Phenotype (%): 10%
  Total Cell Count: 139
[6]
  Population Apoptotic (%): 0%
  Population Fragmented Nuclei (%): 14%
  Population Healthy Nuclei (%): 79%
  Population Hoechst High Intensity Objects (%): 15%
  Population Membrane Permeable-Phenotype (%): 15%
  Population Mitochondria Different-Phenotype (%): 15%
  Population Mitotic Cells (%): 100%
  Population Normal (%): 84%
  Population Pyknosed Nuclei (%): 5%
  Population Tubulin-Different-Phenotype (%): 15%
  Total Cell Count: 134
[1]
  Population Apoptotic (%): 50%
  Population Fragmented Nuclei (%): 3%
  Population Healthy Nuclei (%): 93%
  Population Hoechst High Intensity Objects (%): 4%
  Population Membrane Permeable-Phenotype (%): 11%
  Population Mitochondria Different-Phenotype (%): 23%
  Population Mitotic Cells (%): 50%
  Population Normal (%): 95%
  Population Pyknosed Nuclei (%): 3%
  Population Tubulin-Different-Phenotype (%): 22%
  Total Cell Count: 196
[2]
  Population Apoptotic (%): 16%
  Population Fragmented Nuclei (%): 8%
  Population Healthy Nuclei (%): 81%
  Population Hoechst High Intensity Objects (%): 5%
  Population Membrane Permeable-Phenotype (%): 10%
  Population Mitochondria Different-Phenotype (%): 31%
  Population Mitotic Cells (%): 83%
  Population Normal (%): 94%
  Population Pyknosed Nuclei (%): 9%
  Population Tubulin-Different-Phenotype (%): 26%
  Total Cell Count: 133
[7]
  Population Apoptotic (%): 20%
  Population Fragmented Nuclei (%): 2%
  Population Healthy Nuclei (%): 90%
  Population Hoechst High Intensity Objects (%): 2%
  Population Membrane Permeable-Phenotype (%): 12%
  Population Mitochondria Different-Phenotype (%): 10%
  Population Mitotic Cells (%): 80%
  Population Normal (%): 97%
  Population Pyknosed Nuclei (%): 7%
  Population Tubulin-Different-Phenotype (%): 16%
  Total Cell Count: 196
[8]
  Population Apoptotic (%): 42%
  Population Fragmented Nuclei (%): 12%
  Population Healthy Nuclei (%): 81%
  Population Hoechst High Intensity Objects (%): 5%
  Population Membrane Permeable-Phenotype (%): 13%
  Population Mitochondria Different-Phenotype (%): 23%
  Population Mitotic Cells (%): 57%
  Population Normal (%): 94%
  Population Pyknosed Nuclei (%): 5%
  Population Tubulin-Different-Phenotype (%): 11%
  Total Cell Count: 163
[3]
  Population Apoptotic (%): 9%
  Population Fragmented Nuclei (%): 3%
  Population Healthy Nuclei (%): 91%
  Population Hoechst High Intensity Objects (%): 1%
  Population Membrane Permeable-Phenotype (%): 6%
  Population Mitochondria Different-Phenotype (%): 19%
  Population Mitotic Cells (%): 90%
  Population Normal (%): 98%
  Population Tubulin-Different-Phenotype (%): 29%
  Total Cell Count: 268
[4]
  Population Apoptotic (%): 50%
  Population Fragmented Nuclei (%): 6%
  Population Healthy Nuclei (%): 88%
  Population Hoechst High Intensity Objects (%): 7%
  Population Membrane Permeable-Phenotype (%): 9%
  Population Mitochondria Different-Phenotype (%): 45%
  Population Mitotic Cells (%): 50%
  Population Normal (%): 92%
  Population Pyknosed Nuclei (%): 5%
  Population Tubulin-Different-Phenotype (%): 25%
  Total Cell Count: 175
